Laboratory results from ChEMBL document CHEMBL1141135, “A positron emission tomography radioligand for the in vivo labeling of metabotropic glutamate 1 receptor: (3-ethyl-2-[11C]methyl-6-quinolinyl)(cis- 4-methoxycyclohexyl)methanone” (J Med Chem, 2005).

Legend:
[1] = Uptake in rat blood 30 minutes after administration of the radiolabeled [11C]-compound; type: ADME, tissue-based; conditions: 0.5 h
[2] = Uptake in rat medulla 60 minutes after administration of the radiolabeled [11C]-compound; type: ADME, tissue-based, Medulla of organ; conditions: in vivo, 1 h
Method in brief: (§1)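 Male Sprague-Dawley rats received the [11C] radioligand iv and were sacrificed at 10, 30 or 60 min. Brain regions were dissected and radioactivity counted. Uptake is expressed as %ID/g, mean ± SD, n = 3 animals per group.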

[3] = Uptake in rat cerebellum 30 minutes after administration of the radiolabeled [11C]-compound; type: ADME, tissue-based; conditions: in vivo, 0.5 h; method in brief: as §1
[4] = Uptake in rat striatum 30 minutes after administration of the radiolabeled [11C]-compound; type: ADME, tissue-based; conditions: in vivo, 0.5 h; method in brief: as §1
[5] = biological target: Metabotropic glutamate receptor 5 (Rattus norvegicus, UniProt P31424); assay: In vitro affinity for cloned rat metabotropic glutamate 5 receptors stably expressed on CHO cells determined in radioligand binding assay; type: cell-based
Metabotropic glutamate receptor 5, sequence (P31424 whole entry): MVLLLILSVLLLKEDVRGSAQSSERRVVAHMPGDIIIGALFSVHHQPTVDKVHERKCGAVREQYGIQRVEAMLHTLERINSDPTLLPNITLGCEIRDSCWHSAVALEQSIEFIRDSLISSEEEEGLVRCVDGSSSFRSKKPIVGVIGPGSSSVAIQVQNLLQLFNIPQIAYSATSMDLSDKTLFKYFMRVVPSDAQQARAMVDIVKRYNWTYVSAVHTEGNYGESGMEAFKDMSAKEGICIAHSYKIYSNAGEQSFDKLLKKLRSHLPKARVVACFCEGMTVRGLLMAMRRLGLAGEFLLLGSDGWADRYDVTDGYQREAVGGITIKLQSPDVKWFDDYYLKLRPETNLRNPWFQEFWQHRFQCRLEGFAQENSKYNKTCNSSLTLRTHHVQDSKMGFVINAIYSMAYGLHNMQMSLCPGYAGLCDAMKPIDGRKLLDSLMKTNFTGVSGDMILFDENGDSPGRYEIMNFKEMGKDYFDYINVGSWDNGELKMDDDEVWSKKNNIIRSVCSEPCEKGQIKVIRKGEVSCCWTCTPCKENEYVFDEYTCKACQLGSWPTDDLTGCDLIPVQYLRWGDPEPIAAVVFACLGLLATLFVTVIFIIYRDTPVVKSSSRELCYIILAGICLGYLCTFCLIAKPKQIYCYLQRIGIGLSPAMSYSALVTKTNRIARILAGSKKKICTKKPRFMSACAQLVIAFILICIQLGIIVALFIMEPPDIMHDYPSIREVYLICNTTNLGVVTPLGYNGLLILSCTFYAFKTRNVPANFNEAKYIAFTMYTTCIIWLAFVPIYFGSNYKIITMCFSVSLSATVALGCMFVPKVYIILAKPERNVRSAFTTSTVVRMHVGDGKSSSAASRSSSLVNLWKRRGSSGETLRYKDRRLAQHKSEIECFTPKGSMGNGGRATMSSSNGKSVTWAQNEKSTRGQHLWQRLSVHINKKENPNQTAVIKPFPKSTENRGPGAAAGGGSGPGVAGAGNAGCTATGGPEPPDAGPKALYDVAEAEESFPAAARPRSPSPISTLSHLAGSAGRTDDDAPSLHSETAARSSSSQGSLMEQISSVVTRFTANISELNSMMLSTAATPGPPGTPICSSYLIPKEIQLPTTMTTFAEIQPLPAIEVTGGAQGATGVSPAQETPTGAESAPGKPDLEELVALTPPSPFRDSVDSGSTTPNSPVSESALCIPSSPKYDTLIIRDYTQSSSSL

[6] = Uptake in rat frontal cortex 60 minutes after administration of the radiolabeled [11C]-compound; type: ADME, tissue-based; conditions: in vivo, 1 h; method in brief: as §1
[7] = Uptake in rat blood 10 minutes after administration of the radiolabeled [11C]-compound; type: ADME, tissue-based
[8] = Uptake in rat cerebellum 60 minutes after administration of the radiolabeled [11C]-compound; type: ADME, tissue-based; conditions: in vivo, 1 h; method in brief: as §1
[9] = biological target: Metabotropic glutamate receptor 1 (Rattus norvegicus, UniProt P23385); assay: In vitro affinity for cloned rat metabotropic glutamate 1 receptors stably expressed on CHO cells determined using [3H]-R214127 as radioligand; type: cell-based
Metabotropic glutamate receptor 1, sequence (P23385 whole entry): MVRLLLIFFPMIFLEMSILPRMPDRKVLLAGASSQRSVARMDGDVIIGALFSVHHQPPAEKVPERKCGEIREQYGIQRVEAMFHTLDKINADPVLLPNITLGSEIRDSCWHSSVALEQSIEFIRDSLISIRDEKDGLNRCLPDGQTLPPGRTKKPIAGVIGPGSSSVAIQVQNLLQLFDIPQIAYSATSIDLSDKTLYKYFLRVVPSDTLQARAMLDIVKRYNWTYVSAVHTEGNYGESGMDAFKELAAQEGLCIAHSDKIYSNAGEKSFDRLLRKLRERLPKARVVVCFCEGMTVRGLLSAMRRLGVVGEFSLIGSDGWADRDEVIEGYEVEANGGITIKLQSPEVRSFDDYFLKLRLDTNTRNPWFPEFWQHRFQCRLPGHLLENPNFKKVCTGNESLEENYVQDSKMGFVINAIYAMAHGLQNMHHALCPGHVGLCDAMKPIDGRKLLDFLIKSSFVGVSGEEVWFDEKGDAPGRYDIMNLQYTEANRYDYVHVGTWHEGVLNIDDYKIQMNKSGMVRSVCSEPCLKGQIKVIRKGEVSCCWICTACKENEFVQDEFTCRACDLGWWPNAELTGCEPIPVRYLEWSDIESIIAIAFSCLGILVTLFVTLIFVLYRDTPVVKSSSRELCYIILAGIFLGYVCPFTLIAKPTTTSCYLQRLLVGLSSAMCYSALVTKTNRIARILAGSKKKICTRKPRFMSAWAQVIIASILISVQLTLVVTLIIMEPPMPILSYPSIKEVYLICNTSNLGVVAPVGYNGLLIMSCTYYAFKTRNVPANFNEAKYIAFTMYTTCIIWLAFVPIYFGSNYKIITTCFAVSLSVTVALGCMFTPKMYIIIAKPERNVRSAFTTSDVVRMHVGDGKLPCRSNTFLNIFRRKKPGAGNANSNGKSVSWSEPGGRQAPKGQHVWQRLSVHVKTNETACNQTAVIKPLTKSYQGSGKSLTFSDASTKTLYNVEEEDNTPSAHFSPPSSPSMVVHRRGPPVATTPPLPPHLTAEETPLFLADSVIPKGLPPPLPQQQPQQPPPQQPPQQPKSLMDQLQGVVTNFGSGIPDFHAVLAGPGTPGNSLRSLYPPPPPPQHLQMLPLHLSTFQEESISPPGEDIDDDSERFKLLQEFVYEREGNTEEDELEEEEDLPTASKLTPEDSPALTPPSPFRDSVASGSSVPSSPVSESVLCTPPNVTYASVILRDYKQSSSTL

[10] = Uptake in rat frontal cortex 10 minutes after administration of the radiolabeled [11C]-compound; type: ADME, tissue-based; conditions: in vivo; method in brief: as §1
[11] = Uptake in rat medulla 10 minutes after administration of the radiolabeled [11C]-compound; type: ADME, tissue-based, Medulla of organ; conditions: in vivo; method in brief: as §1
[12] = Uptake in rat striatum 10 minutes after administration of the radiolabeled [11C]-compound; type: ADME, tissue-based; conditions: in vivo; method in brief: as §1
[13] = Uptake in rat cerebellum 10 minutes after administration of the radiolabeled [11C]-compound; type: ADME, tissue-based; conditions: in vivo; method in brief: as §1
[14] = Uptake in rat frontal cortex 30 minutes after administration of the radiolabeled [11C]-compound; type: ADME, tissue-based; conditions: in vivo, 0.5 h; method in brief: as §1
[15] = Uptake in rat hippocampus 60 minutes after administration of the radiolabeled [11C]-compound; type: ADME, tissue-based; conditions: in vivo, 1 h; method in brief: as §1
[16] = Uptake in rat striatum 60 minutes after administration of the radiolabeled [11C]-compound; type: ADME, tissue-based; conditions: in vivo, 1 h; method in brief: as §1
[17] = Uptake in rat hippocampus 30 minutes after administration of the radiolabeled [11C]-compound; type: ADME, tissue-based; conditions: in vivo, 0.5 h; method in brief: as §1
[18] = Uptake in rat medulla 30 minutes after administration of the radiolabeled [11C]-compound; type: ADME, tissue-based, Medulla of organ; conditions: in vivo, 0.5 h; method in brief: as §1
[19] = Uptake in rat blood 60 minutes after administration of the radiolabeled [11C]-compound; type: ADME, tissue-based; conditions: 1 h
[20] = Uptake in rat hippocampus 10 minutes after administration of the radiolabeled [11C]-compound; type: ADME, tissue-based; conditions: in vivo; method in brief: as §1

- ID/g [1]: 0.26%
- ID/g [2]: 0.07%
- ID/g [3]: 0.61%
- ID/g [4]: 0.17%
- Ki [5]: 2370 nM
- ID/g [6]: 0.07%
- ID/g [7]: 0.42%
- ID/g [8]: 0.27%
- Ki [9]: 0.87 nM
- ID/g [10]: 0.52%
- ID/g [11]: 0.47%
- ID/g [12]: 0.73%
- ID/g [13]: 1.24%
- ID/g [14]: 0.13%
- ID/g [15]: 0.1%
- ID/g [16]: 0.1%
- ID/g [17]: 0.17%
- ID/g [18]: 0.13%
- ID/g [19]: 0.2%
- ID/g [20]: 0.58%
SMILES: CCc1cc2cc(C(=O)[C@H]3CC[C@@H](OC)CC3)ccc2nc1C
